# In ChEMBL document CHEMBL1122160, “Structure--activity relationships of nogalamycin analogues” (1982):
# pIC50: −log10 of the molar value.
# Key:
# L1210 [1] = test: Micromolar concentration required to inhibit the growth of L1210 cells by 50% was determined; type: functional; conditions: Mus musculus, read-out: ID50 (the source's name)
# L1210 [2] = test: Micromolar concentration required to inhibit the growth of L1210 cells by 90% was determined; type: functional, Mus musculus
# Mus musculus [3] = test: […] percent increase in life span of mice injected intraperitoneally with P-388 leukemia after administration (1.25 mg/kg)/day; type: functional
# In short: (§1)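 P-388 leukemia cells (10^6) implanted intraperitoneally in mice on day 0, following a standard National Cancer Institute protocol. Drug was given daily on days 1-9, or on days 1, 5 and 9 for some analogues. Dose level is as in each line.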
# Mus musculus [4] = test: Tested for antitumor activity in vivo and the weight change in grams for the tumor in mouse was determined; type: functional
# In short: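 Mice received 10^6 P-388 leukemia cells intraperitoneally on day 0, following the standard NCI protocol. Drug was injected daily on days 1-9, or only on days 1, 5 and 9 for certain analogues.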
# Mus musculus [5] = test: […] percent increase in life span of mice injected intraperitoneally with P-388 leukemia after administration (8 mg/kg)/day; type: functional; in short: as §1
# Mus musculus [6] = test: […] percent increase in life span of mice injected intraperitoneally with P-388 leukemia after administration (5 mg/kg)/day; type: functional; in short: as §1
# Mus musculus [7] = test: […] percent increase in life span of mice injected intraperitoneally with P-388 leukemia after administration (40 mg/kg)/day; type: functional; in short: as §1
# Mus musculus [8] = test: […] percent increase in life span of mice injected intraperitoneally with P-388 leukemia after administration (50 mg/kg)/day; type: functional; in short: as §1
# Mus musculus [9] = test: […] percent increase in life span of mice injected intraperitoneally with P-388 leukemia after administration (20 mg/kg)/day; type: functional; in short: as §1
# Mus musculus [10] = test: […] percent increase in life span of mice injected intraperitoneally with P-388 leukemia after administration (16 mg/kg)/day; type: functional; in short: as §1
# Mus musculus [11] = test: […] percent increase in life span of mice injected intraperitoneally with P-388 leukemia after administration (6.25 mg/kg)/day; type: functional; in short: as §1
# Mus musculus [12] = test: […] percent increase in life span of mice injected intraperitoneally with P-388 leukemia after administration (12.5 mg/kg)/day; type: functional; in short: as §1
# Mus musculus [13] = test: […] percent increase in life span of mice injected intraperitoneally with P-388 leukemia after administration (100 mg/kg)/day; type: functional; in short: as §1
# Mus musculus [14] = test: […] percent increase in life span of mice injected intraperitoneally with P-388 leukemia after administration (1 mg/kg)/day; type: functional; in short: as §1
# Mus musculus [15] = test: In vivo percent increase in life span of mice injected intraperitoneally with P-388 leukemia after administration (25 mg/kg)/day
# Mus musculus [16] = test: […] percent increase in life span of mice injected intraperitoneally with P-388 leukemia after administration (400 mg/kg)/day; type: functional; in short: as §1
# Mus musculus [17] = test: […] percent increase in life span of mice injected intraperitoneally with P-388 leukemia after administration (33 mg/kg)/day; type: functional; in short: as §1
# Mus musculus [18] = test: […] percent increase in life span of mice injected intraperitoneally with P-388 leukemia after administration (10 mg/kg)/day; type: functional; in short: as §1
SMILES,pIC50 (L1210 [1]),ID90 (L1210 [2]) [µM],Weight change (Mus musculus [4]) [g],further results
CNC1C(O)C2Oc3c(cc(O)c4c3C(=O)c3cc5c(c(O)c3C4=O)C(OC)CC(C)(O)C5)C(C)(O2)C1O (stereo not given),6.42,0.11,-1.3,ILS (Mus musculus [3]): 73%
COC1CC(C)(O)Cc2cc3c(c(O)c21)C(=O)c1c(O)cc2c(c1C3=O)OC1OC2(C)C(O)C(N(C)C=O)C1O (stereo not given),5.37,>5,,
CSC1CC(C)(O)Cc2cc3c(c(O)c21)C(=O)c1c(O)cc2c(c1C3=O)OC1OC2(C)C(O)C(N(C)C)C1O (stereo not given),6.89,0.34,-3.1,ILS (Mus musculus [5]): 37%
CN(C)C1C(O)C2Oc3c(cc(O)c4c3C(=O)c3cc5c(c(O)c3C4=O)C(N=[N+]=[N-])CC(C)(O)C5)C(C)(O2)C1O (stereo not given),6.08,1.76,-0.3,ILS (Mus musculus [6]): 33%
CN(C)C1C(O)C2Oc3c(cc(O)c4c3C(=O)c3cc5c(c(O)c3C4=O)C(N)CC(C)(O)C5)C(C)(O2)C1O (stereo not given),6.01,2,0.2,ILS (Mus musculus [7]): 47%
C=CCOC1CC(C)(O)Cc2cc3c(c(O)c21)C(=O)c1c(O)cc2c(c1C3=O)OC1OC2(C)C(O)C(N(C)C)C1O (stereo not given),6.74,0.53,0.3,ILS (Mus musculus [6]): 25%
COC1C(C)OC(OC2CC(C)(O)Cc3cc4c(c(O)c32)C(=O)c2c(O)cc3c(c2C4=O)OC2OC3(C)C(O)C(N(C)C=O)C2O)C(OC)C1(C)OC (stereo not given),< 6.00,>1,0.1,ILS (Mus musculus [8]): 0%
COC1C(C)OC(OC2CC(C)(O)Cc3cc4c(c(OC(C)=O)c32)C(=O)c2c(O)cc3c(c2C4=O)OC2OC3(C)C(OC(C)=O)C(N(C)C)C2OC(C)=O)C(OC)C1(C)OC (stereo not given),7.77,0.041,-0.1,ILS (Mus musculus [9]): 37%
COC1C(C)OC(OC2CC(C)(O)Cc3cc4c(c(O)c32)C(=O)c2c(O)cc3c(c2C4=O)OC2OC3(C)C(OC(C)=O)C(N(C)C)C2OC(C)=O)C(OC)C1(C)OC (stereo not given),7.12,0.21,-0.6,ILS (Mus musculus [8]): 41%
CN(C)C1C(O)C2Oc3c(cc(O)c4c3C(=O)c3cc5c(c(O)c3C4=O)C(OCCBr)CC(C)(O)C5)C(C)(O2)C1O (stereo not given),7.62,0.071,-1.3,ILS (Mus musculus [10]): 60%
COC(=O)C1c2cc3c(c(O)c2C(OC2OC(C)C(OC)C(C)(OC)C2OC)CC1(C)O)C(=O)c1c(O)cc2c(c1C3=O)OC1OC2(C)C(OC(C)=O)C(N(C)C)C1OC(C)=O (stereo not given),7.16,0.185,-0.3,ILS (Mus musculus [11]): 3%
COC1CC(C)(O)Cc2cc3c(c(O)c21)C(=O)c1c(O)cc2c(c1C3=O)OC1OC2(C)C(O)C(N(C)C)C1O (stereo not given),7.21,0.13,-0.4,ILS (Mus musculus [12]): 197%
CN(C)C1C(O)C2Oc3c(cc(O)c4c3C(=O)c3cc5c(c(O)c3C4=O)CCC(C)(O)C5)C(C)(O2)C1O (stereo not given),6.03,1.76,-1.2,ILS (Mus musculus [13]): 21%
COC(=O)[C@@H]1c2cc3c(c(O)c2[C@@H](O[C@@H]2O[C@@H](C)[C@H](OC)[C@@](C)(OC)[C@H]2OC)C[C@]1(C)O)C(=O)c1c(O)cc2c(c1C3=O)O[C@H]1O[C@@]2(C)[C@@H](O)[C@@H](N(C)C)[C@@H]1O,7.11,0.18,-0.5,ILS (Mus musculus [14]): 49%
CNC1C(O)C2Oc3c(cc(O)c4c3C(=O)c3cc5c(c(O)c3C4=O)C(OC3OC(C)C(OC)C(C)(OC)C3OC)CC(C)(O)C5C(=O)OC)C(C)(O2)C1O (stereo not given),6.44,0.9,-0.5,ILS (Mus musculus [15]): 59%
CN(C)C1C(O)C2Oc3c(cc(O)c4c3C(=O)c3cc5c(c(O)c3C4=O)CCC(C)(O)C5C(=O)O)C(C)(O2)C1O (stereo not given),5.25,14.5,0.2,ILS (Mus musculus [16]): -4%
COc1c2c(cc3c1C(OC)CC(C)(O)C3)C(=O)c1c3c(cc(O)c1C2=O)C1(C)OC(O3)C(O)C(N(C)C)C1O (stereo not given),5.35,9.7,0.6,ILS (Mus musculus [9]): 25%
COC(=O)C1c2cc3c(c(O)c2C(OC2OC(C)C(OC)C(C)(OC)C2OC)CC1(C)O)C(=O)c1c(O)cc2c(c1C3=O)OC1OC2(C)C(O)C(N(C)C=O)C1O (stereo not given),< 6.00,>1,-0.1,ILS (Mus musculus [15]): 12%
CNC1C(O)C2Oc3c(cc(O)c4c3C(=O)c3cc5c(c(O)c3C4=O)C(OC3OC(C)C(OC)C(C)(OC)C3OC)CC(C)(O)C5)C(C)(O2)C1O (stereo not given),6.06,>1,-0.6,ILS (Mus musculus [17]): 24%
COC1C(C)OC(OC2CC(C)(O)Cc3cc4c(c(O)c32)C(=O)c2c(O)cc3c(c2C4=O)OC2OC3(C)C(O)C(N(C)C)C2O)C(OC)C1(C)OC (stereo not given),6.74,0.27,-0.2,ILS (Mus musculus [6]): 93%
C#CCOC1CC(C)(O)Cc2cc3c(c(O)c21)C(=O)c1c(O)cc2c(c1C3=O)OC1OC2(C)C(O)C(N(C)C)C1O (stereo not given),6.82,0.32,-0.7,ILS (Mus musculus [18]): 41%
COCCNC1CC(C)(O)Cc2cc3c(c(O)c21)C(=O)c1c(O)cc2c(c1C3=O)OC1OC2(C)C(O)C(N(C)C)C1O (stereo not given),5.98,2.91,0.2,ILS (Mus musculus [7]): 40%
COC(=O)C1c2cc3c(c(O)c2CCC1(C)O)C(=O)c1c(O)cc2c(c1C3=O)OC1OC2(C)C(O)C(N(C)C)C1O (stereo not given),6.24,1.51,-0.7,ILS (Mus musculus [8]): 27%
